Experimental data gathered from unrelated publications.
Lines come from different studies, so protocols differ.
Target: Serine/threonine-protein kinase MAK (MAK, Homo sapiens, UniProt P20794)
Sequence (P20794 1-623, as in one of the studies): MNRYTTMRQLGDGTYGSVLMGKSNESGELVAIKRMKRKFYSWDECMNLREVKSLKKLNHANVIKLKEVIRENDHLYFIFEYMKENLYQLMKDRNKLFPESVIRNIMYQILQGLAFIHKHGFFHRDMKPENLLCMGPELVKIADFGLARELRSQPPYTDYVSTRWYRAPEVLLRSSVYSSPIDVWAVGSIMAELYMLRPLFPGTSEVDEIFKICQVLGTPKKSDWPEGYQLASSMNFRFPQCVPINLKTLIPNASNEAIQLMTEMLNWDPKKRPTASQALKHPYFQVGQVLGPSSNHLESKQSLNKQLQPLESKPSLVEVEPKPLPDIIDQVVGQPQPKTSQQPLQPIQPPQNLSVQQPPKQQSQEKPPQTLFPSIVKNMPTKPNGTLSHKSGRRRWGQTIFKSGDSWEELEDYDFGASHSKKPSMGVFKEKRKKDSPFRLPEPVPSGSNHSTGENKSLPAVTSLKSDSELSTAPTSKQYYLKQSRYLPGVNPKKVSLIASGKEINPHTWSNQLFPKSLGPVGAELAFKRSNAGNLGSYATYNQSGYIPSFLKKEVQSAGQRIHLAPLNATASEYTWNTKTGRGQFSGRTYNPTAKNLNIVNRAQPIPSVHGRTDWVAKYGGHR

| Structure (SMILES) | read-out | method | concentration | remaining binding [%] |
| --- | --- | --- | --- | --- |
| CN(c1nccc(-c2cnn3ncccc23)n1)C1CC1 | binding | – | 1 µM | 100 |
| CCCCN(CCCC)C(=O)CN1C[C@H](c2cc(OC)c3c(c2)OCO3)[C@@H](C(=O)O)[C@@H]1CC(C)(C)CCC | cell-free assay | competition with immobilised ligand | 1 µM | 100 |
| FC(F)(F)Oc1cccc(-c2cnc3ccc(-c4ccncc4)nn23)c1 | cell-free assay | competition with immobilised ligand | 5 µM | 99 |
| O=C(c1ccc(Nc2nccc(-c3cc4ccccc4s3)n2)cc1)N1CCC(N2CCCC2)CC1 | binding | competition with immobilised ligand | 1 µM | 100 |
| O=C1CCc2cc(Nc3cc(OC4CCOCC4)c([N+](=O)[O-])cc3Cl)ccc2N1 | cell-free assay | competition with immobilised ligand | 1 µM | 100 |
| O=C(NCCCN1CCOCC1)c1ccc(Nc2ncc(Cl)c(-c3ccc(Cl)s3)n2)cc1 | binding | competition with immobilised ligand | 1 µM | 100 |
| CCN1CCN(Cc2ccc(C(=O)Nc3ccc(C)c(Oc4ccc5c(c4)CC(=O)N5)c3)cc2C(F)(F)F)CC1 | binding | competition with immobilised ligand | 1 µM | 100 |
| O=C(Nc1cccnn1)N1CCC(=Cc2cccc(Oc3ccc(C(F)(F)F)cn3)c2)CC1 | cell-free assay | competition with immobilised ligand | 1 µM | 100 |
| CC1CCCN1c1nccc(-c2cnn3ncccc23)n1 (stereo not shown) | binding | – | 1 µM | 100 |
| CNC(=O)[C@@H]1CC[C@@H](n2c(-c3ccc4cnccc4c3)nc3ccc(C(=O)NCc4cccc(C(N)=O)c4)cc32)C1 | binding | competition with immobilised ligand | 1 µM | 80 |
| N[C@H]1CCN(c2nccc(-c3cnn4ncccc34)n2)C1 | binding | – | 1 µM | 78 |
| CO[C@H]1CC[C@H](CNc2ccc(S(=O)(=O)NC(=O)c3ccc(N4CCN(CC5=C(c6ccc(Cl)cc6)CC(C)(C)CC5)CC4)cc3Oc3cnc4[nH]ccc4c3)cc2[N+](=O)[O-])CC1 | cell-free assay | competition with immobilised ligand | 1 µM | 90 |
| CN(C)c1ncc(F)c(-c2cnn3ncccc23)n1 | binding | – | 1 µM | 91 |
| C=CC(=O)N1CCC(C(=O)NCC(=O)N2CCN(c3nc(-c4cnc(N)nc4C(F)F)nc(N4CCOCC4)n3)CC2)CC1 | binding | competition with immobilised ligand | 1 µM | 100 |
| CNC(=O)Nc1ccc2c(c1)[C@@]1(CC2)OC(=O)N(CC(=O)N(Cc2ccc(F)cc2)[C@@H](C)C(F)(F)F)C1=O | cell-free assay | competition with immobilised ligand | 1 µM | 100 |
| c1cncc(-c2cccc(Nc3nccc(NC4CCCCC4)n3)c2)c1 | binding | competition with immobilised ligand | 10 µM | 61 |
| COc1ccnn2ncc(-c3ccnc(N(C)C)n3)c12 | binding | – | 1 µM | 100 |
| Cn1nc(C(=O)NCc2ccc(C(=O)O)cc2)cc1-c1ccc2[nH]ccc2c1 | cell-free assay | competition with immobilised ligand | 0.1 µM | 92 |
| C[C@@H]1CCN(c2nccc(-c3cnn4ncccc34)n2)C1 | binding | – | 1 µM | 97 |
| O=C(Nc1c[nH]nc1C(=O)NC1CCNCC1)c1cc(F)cc(F)c1 | binding | competition with immobilised ligand | 1 µM | 78 |
| CN(C)c1nccc(-c2cnc3ncccn23)n1 | binding | – | 1 µM | 100 |
| O=C(c1ccc(Nc2ncc(Cl)c(-c3ccc(Cl)s3)n2)cc1)N1CCC(N2CCCC2)CC1 | binding | competition with immobilised ligand | 1 µM | 85 |
